# From PubChem
# ABCB1 inh = ABCB1 efflux pump inhibitors, primary screen, cell-based, multiplex, flow cytometry, ABCG2 counter-screen. ATP-dependent translocase ABCB1 (Homo sapiens), P08183. CCRF-Adr cells, JC-1 efflux. inhibition, % at 6.6 µM. hit rate 0.067% among 190,000. AID 1326, 2008; in the data active means inhibition above about 40%;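 further: higher value means more JC-1 retained so stronger ABCB1 efflux block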
# Target sequence (P08183 whole entry, looked up): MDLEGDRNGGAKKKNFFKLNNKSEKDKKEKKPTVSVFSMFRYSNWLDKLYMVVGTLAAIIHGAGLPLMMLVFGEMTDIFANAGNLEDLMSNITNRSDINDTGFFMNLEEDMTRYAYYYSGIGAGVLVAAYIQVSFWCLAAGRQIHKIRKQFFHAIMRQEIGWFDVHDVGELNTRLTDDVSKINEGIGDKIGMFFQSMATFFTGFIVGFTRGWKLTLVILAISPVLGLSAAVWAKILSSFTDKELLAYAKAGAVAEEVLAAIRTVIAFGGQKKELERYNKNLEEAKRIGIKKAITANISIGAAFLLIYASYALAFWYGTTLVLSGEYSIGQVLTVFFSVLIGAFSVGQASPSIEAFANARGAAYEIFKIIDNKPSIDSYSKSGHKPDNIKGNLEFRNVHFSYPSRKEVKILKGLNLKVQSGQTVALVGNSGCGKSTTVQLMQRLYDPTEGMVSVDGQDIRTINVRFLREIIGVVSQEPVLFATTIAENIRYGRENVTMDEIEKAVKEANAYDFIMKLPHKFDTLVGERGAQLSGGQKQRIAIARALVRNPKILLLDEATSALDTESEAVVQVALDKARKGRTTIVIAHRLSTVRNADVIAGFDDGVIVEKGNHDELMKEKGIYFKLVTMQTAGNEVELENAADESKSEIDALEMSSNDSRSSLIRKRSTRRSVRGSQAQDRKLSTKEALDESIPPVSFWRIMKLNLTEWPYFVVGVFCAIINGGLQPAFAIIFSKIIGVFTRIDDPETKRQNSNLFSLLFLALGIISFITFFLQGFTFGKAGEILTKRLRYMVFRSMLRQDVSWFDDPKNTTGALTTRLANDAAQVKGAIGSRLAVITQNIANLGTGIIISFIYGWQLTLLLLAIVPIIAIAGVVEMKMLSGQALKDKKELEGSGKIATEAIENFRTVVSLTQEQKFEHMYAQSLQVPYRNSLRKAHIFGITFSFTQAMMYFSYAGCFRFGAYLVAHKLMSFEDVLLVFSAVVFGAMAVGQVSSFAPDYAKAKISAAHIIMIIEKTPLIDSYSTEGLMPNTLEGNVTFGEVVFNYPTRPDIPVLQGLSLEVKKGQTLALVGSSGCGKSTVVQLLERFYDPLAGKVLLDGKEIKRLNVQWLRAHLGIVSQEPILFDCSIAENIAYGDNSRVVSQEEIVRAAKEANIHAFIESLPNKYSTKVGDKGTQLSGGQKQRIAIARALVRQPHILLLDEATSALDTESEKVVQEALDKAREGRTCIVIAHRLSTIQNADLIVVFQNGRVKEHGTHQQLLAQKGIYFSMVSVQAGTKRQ
# Insulin prom up = insulin promoter activators in MIN6 cells, imaging, high-content screening, mouse beta cells; MIN6 insulin promoter-GFP reporter; stronger effect = higher value; z-score at 5 µM; hit rate 0.3% among 190,000; AID 1625, 2009;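 active means z-score above 3 at 5 µM with at least 500 cells counted in the well; inconclusive means wells under 500 cells, flagged as cytotoxic or low count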
# Autophagy HCS = autophagy modulators in MEF cells, primary screen, imaging, high-content, MEF GFP-LC3. MEF GFP-LC3 puncta imaging; test concentration mostly 10 µM. calls only at 10 µM (by protocol). hit rate 0.98% among 190,000;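 active means percentage of spot-positive cells more than 3 SD above its plate mean, without a fluorescence outlier flag or 80% toxicity; inconclusive means no clear call, values can overlap the other calls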
# ABCG2 block = ABCG2 efflux pump inhibitors, primary screen, multiplex with ABCB1, IgMXP3 cells, flow cytometry. Broad substrate specificity ATP-binding cassette transporter ABCG2 (Homo sapiens), Q9UNQ0. JC-1 efflux. inhibition, % at 6.6 µM. hit rate 0.1% among 190,000;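 active means inhibition above 80%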
#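 System: two drug-resistant human cell lines, ABCG2 and ABCB1; controls: nicardipine high and DMSO low controls; times: 10 min exposure at 25 °C with rotation, no wash; detection: flow cytometry of retained JC-1 fluorescence; read-out basis: percent efflux inhibition, scaled nicardipine 100% to DMSO 0%; doses: one concentration, 6.6 µM final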
# ROMK mod = ROMK potassium channel modulators, primary screen, cell-based, thallium flux, MLSMR library | ATP-sensitive inward rectifier potassium channel 1 (Homo sapiens), P48048 | Tet-inducible ROMK, thallium flux fluorescence; actives lie on both sides | B-score at 10 µM | hit rate 2% among 130,000;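 active means signal ratio slope over the read window, or its plate-corrected B-score, at least 3 SD from the plate mean, either direction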;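 further: B-score of the F/F0 ratio slope over 7 to 12 s after thallium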
# sdo1 growth = growth rescue of sdo1-depleted yeast, primary screen, S. cerevisiae, bone marrow failure model; S. cerevisiae sdo1-depleted JHY4D growth rescue, OD600 30 h; stronger effect = higher value; pdr5 snq2 efflux-pump mutant strain; z-score at 10 µM; hit rate 0.21% among 140,000; AID 817, 2007;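 active means z-score above 3 at both the 24 hr and the 30 hr optical density reads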
# ROMK retest = ROMK channel modulator hit retest, confirmation, cell-based, thallium flux, duplicate, resupplied hits; shares compounds with ROMK mod; fluorescence ratio; stronger effect = lower value; normalized thallium flux (F/F0 slope) at 10 µM; hit rate 54% among 3,000; AID 1917, 2009;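 active means Flux at 10 µM at least 3 SD below or above vehicle control mean in one or both replicates; inconclusive means no clear call, values can overlap the other calls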
# A number is an active result; – = inactive; ? = inconclusive; · = no result given; + = active, no number. Rows were chosen to be rich in hits. Some 2.3% of all compounds tested hit in one or more screens of this group.
SMILES,ABCB1 inh,Insulin prom up,Autophagy HCS,ABCG2 block,ROMK mod,sdo1 growth,ROMK retest
N=c1c2c(n(Cc3ccc(Br)cc3)c3c1CCC3)CCCC2,–,?,–,–,–,–,·
Cc1ccc(NC(=O)c2ccc3c(c2)C(=O)N(Cc2cccnc2)C3=O)c(C)c1,–,–,–,–,–,·,·
CC(NC(=O)COc1ccc(-c2nnco2)cc1)c1ccc(Cl)cc1Cl (stereo not drawn),–,–,–,–,·,–,·
Cc1ccc(CSCCNC(=O)c2ccc(Cl)c(S(=O)(=O)N3CCOCC3)c2)cc1,–,·,–,–,-4,–,–
COc1ccc(NC(=O)COC(=O)CCNS(=O)(=O)c2ccccc2)cc1OC,–,–,–,–,–,·,·
CCN1CC=C2C(C1)C(c1ccc(Cl)s1)C(C#N)=C(N)C2(C#N)C#N (stereo not drawn),–,·,+,–,·,–,0.0394
CCCCCn1c(=O)c(-c2nc3ccccc3[nH]2)c(O)c2ccccc21,–,–,–,–,–,·,·
O=C1Nc2ccccc2OCc2c1cccc2[N+](=O)[O-],–,–,–,–,3.5,·,0.1
O=C1/C(=C/c2ccccc2)Nc2ccccc21,–,–,–,–,·,–,0.0232
O=c1cc(-c2ccc(C3CCCCC3)cc2)[nH][nH]1,–,–,–,–,–,·,·
CCCCNC(=O)CCn1c(=O)c2ccccc2n(CC(=O)NCCc2ccc(OC)c(OC)c2)c1=O,–,–,–,–,–,·,·
CCCN1CCN(C(=S)Nc2ccc([N+](=O)[O-])cc2)CC1,–,–,–,–,·,–,·
N#C/C(=C\c1cccc([N+](=O)[O-])c1)c1nnc2n1CCCCC2,–,–,–,–,-4.44,–,0.046
N#CC(C(=O)Nc1ccccc1)=C1Nc2ccccc2N1,–,–,–,–,·,–,·
Cc1nn(-c2ccccc2)c(N2CCCC2)c1/C=N/NC(=O)c1cccc(S(=O)(=O)Nc2ccc(Cl)cc2)c1,–,–,–,–,·,–,–
O=C(C1=C[C@H](c2csc3ccccc23)C[C@H](OCc2ccc(CO)cc2)O1)N1CCN(Cc2ccc3c(c2)OCO3)CC1,–,–,–,–,·,·,·
Fc1ccc(-n2nnc(-c3ccnc4ccccc34)n2)cc1,–,–,–,–,·,·,·
COc1ccc(CC(=O)NCCc2ccc(S(N)(=O)=O)cc2)cc1,–,·,–,–,1.5,–,–
CCOC(=O)c1c(C)n(C)c2ccc(OCC(O)Cn3nc(C)cc3C)cc12 (stereo not drawn),–,–,–,–,·,–,0.0668
CCCCn1c(Oc2ccc(C(=O)OC)cc2)nc2c1c(=O)n(C)c(=O)n2C,–,–,+,–,-3.65,–,0.0605
O=C(NCc1cccnc1)c1nn2cccnc2c1Cl,–,–,–,–,–,·,·
COc1ccc(CCN2C(=O)CC(N3CCN(S(=O)(=O)c4ccccc4)CC3)C2=O)cc1OC (stereo not drawn),–,–,–,–,·,·,·
Cn1c(C(=O)NCCN2CCc3ccccc3C2)cc2c(=O)n(C)c3ccccc3c21,–,–,–,–,·,–,?
CCOC(=O)C(C)Sc1nnc(Cn2c(=O)sc3ccccc32)n1-c1ccccc1 (stereo not drawn),–,–,–,–,·,–,?
CC(C)c1ccccc1NC(=O)COC(=O)COc1ccccc1[N+](=O)[O-],–,–,–,–,–,·,·
SMILES,ABCB1 inh,Insulin prom up,Autophagy HCS,ABCG2 block,ROMK mod,sdo1 growth,ROMK retest
O=C(c1ccco1)N1CCN(C(=O)c2nn3cccnc3c2Cl)CC1,–,·,–,–,·,–,·
CCCCN(C)C(=O)C1CCN(Cc2ccc(OCc3ccccc3)cc2)CC1,–,–,–,–,-4.43,–,0.0608
CCc1ccc2[nH]c(=O)c(CN(CC3CCCO3)C(=S)NCc3ccco3)cc2c1 (stereo not drawn),·,–,·,·,–,·,·
CCCC1(C(=O)OCC)NC(c2ccc(O)cc2)C2C(=O)N(c3ccc4c(c3)OCCO4)C(=O)C21 (stereo not drawn),–,·,–,–,1.17,–,–
Nc1nonc1C(=O)NCCNCc1cc(Br)ccc1OCc1ccccc1F,–,?,–,–,-4.2,–,0.049
CCc1ccc2[nH]c(=O)c(CN(Cc3ccccc3OC)C(=O)Nc3ccccc3OC)cc2c1,–,–,–,–,0.96,–,–
O=C(Cn1cnc2ccccc2c1=O)Nc1ccc(N2CCOCC2)cc1,–,–,–,–,–,·,·
CC(=O)Nc1ccccc1C(=O)N1CCN(Cc2ccccc2)CC1,–,·,–,–,·,·,·
CN(C)CCCN1C(=O)c2cccc3c([N+](=O)[O-])ccc(c23)C1=O,·,?,–,–,-4.8,–,0.038
CC(CC(=O)O)Nc1ccccc1O (stereo not drawn),–,–,–,–,–,·,–
Nc1[nH]n(-c2ccccc2)c(=O)c1N=Nc1ccc2c(c1)OCO2,·,–,·,·,·,·,–
O=C1CSC(c2ccccn2)N1c1ccc(Br)cc1 (stereo not drawn),–,–,–,–,·,·,·
CCN1CCN(CCNC(=O)c2ccc3c(c2)N(Cc2ccc(F)cc2)C(=O)/C(=C/c2ccccc2)S3)CC1,–,–,–,–,-3.15,·,–
Clc1cccc(Cl)c1/C=N/Nc1c(Cl)cncc1Cl,·,–,·,·,·,·,·
COc1ccc(-c2cc3ccccc3n2CC(O)CN2CCC(C)CC2)cc1 (stereo not drawn),–,–,–,–,-1.97,·,0.0571
Cc1cnc(NC(=O)c2sc3ccccc3c2Cl)s1,–,–,–,–,–,–,·
O=C(C1CC(Cl)CN1S(=O)(=O)c1ccc(Cl)cc1)N1CCOCC1 (stereo not drawn),–,–,–,–,-2.03,·,–
COc1ccc2oc(C(=O)OCc3c(C)noc3C)c(C)c2c1,–,–,–,–,–,·,·
COc1ccc(N2C(=O)CC(Sc3nc4c(cc3C#N)CCC4)C2=O)cc1 (stereo not drawn),–,–,–,–,–,·,·
CC/C(C)=N/Nc1nc2c(c(=O)[nH]c(=O)n2C)n1CCc1ccccc1,–,–,–,–,·,·,·
Cc1nc2cc(F)ccc2n1C1CCN(S(=O)(=O)c2ccccc2)CC1,–,–,–,–,-6.13,–,?
COc1cccc(C2C3CN(C)CC=C3C(C#N)=C(N)C2(C#N)C#N)c1OC (stereo not drawn),–,·,?,–,·,–,·
S=C(NCCc1ccccc1)NC1CC2CCC(C1)N2Cc1ccccc1 (stereo not drawn),–,·,–,–,-2.33,·,0.0571
CC1CCC(C(C)C)C(OC(=O)Cn2c(-c3ccc(F)cc3)[n+](C)c3ccccc32)C1 (stereo not drawn),–,–,–,–,-4.98,–,0.0466
CC(C)CCOC(=O)C[N+](C)(C)CCOC1CC2CCC1(C)C2(C)C (stereo not drawn),–,–,–,–,-4.1,·,0.052
CC(C(=O)Nc1cccnc1)N1C(=O)C2C3C=CC(C3)C2C1=O (stereo not drawn),–,·,–,–,–,–,·
